Experimental data gathered from unrelated publications.
Each line is one published result; the experiments were not run side by side.
MTNR1A: Melatonin receptor type 1A (MTNR1A, Homo sapiens, UniProt P48039)

COc1ncccc1-c1cnn2ccc(N3CCN(C(=O)OC(C)C)CC3)nc12  remaining binding (Activin receptor type-2B (ACVR2B, Homo sapiens, UniProt Q13705); binding, competition with immobilised ligand; 1 µM): 69%
Cc1ccccc1N(C)C(=O)Oc1nsnc1N1CCCCC1  inhibition (Fatty-acid amide hydrolase 1 (FAAH, Homo sapiens, UniProt O00519); enzyme activity, inhibitor; 10 µM, cell membranes): 40%
CCN(CC)CCCC[C@H](NC(=O)[C@H](CC(C)C)NC(=O)[C@H](C)NC(=O)[C@H](Cc1ccccc1)NC(=O)c1ccc(C(C)(C)C)cc1)C(=O)N[C@@H](CO)C(=O)OC  ΔTm (BRWD3 (Homo sapiens, UniProt Q6RI45); thermal stability, DSF; 25 µM): -0.57 °C
COc1ccc2cccc(C(CO)CNC(=O)CF)c2c1 (centres unmarked)  Emax (MTNR1A; β-arrestin recruitment, agonist; CHO-K1; 90 min): 101%
Cc1nn(C)cc1-c1nc2c(N3CCN(Cc4ccc(Cl)cc4)CC3)c(Cl)cnc2[nH]1  remaining binding (Receptor-type tyrosine-protein kinase FLT3 (FLT3, Homo sapiens, UniProt P36888, K663Q); binding, competition with immobilised ligand; 1 µM): 0.8%
COc1ccc2[nH]cc(CCNC(=O)CI)c2c1  Emax (MTNR1A; β-arrestin recruitment, agonist; CHO-K1; 90 min): 92%
C#Cc1n[nH]c2c(-c3cn([C@@H](C)c4ccccn4)c(=O)[nH]c3=O)cc(F)cc12  inhibition (Aurora kinase C (AURKC, Homo sapiens, UniProt Q9UQB9); enzyme activity, inhibitor; 0.1 µM): 1.4%
Nc1ncc(-c2nc(N3CCOCC3)nc(N3CCOCC3)n2)c(C(F)F)n1  remaining binding (Serine/threonine-protein kinase SIK3 (SIK3, Homo sapiens, UniProt Q9Y2K2); binding, competition with immobilised ligand; 10 µM): 72%
